Drawing on ChEMBL document CHEMBL1141911, “Discovery and SAR studies of a novel series of noncovalent cathepsin S inhibitors” (Bioorg Med Chem Lett, 2005), this text covers IC50 and Ki for 33 molecules.

SMILES strings stand for the structures.

The subject of the first test is JY. As to the kind of experiment: Inhibitory concentration against Ii degradation in human JY cells (range IC50 = 0.6-0.8 uM). The format is functional, cell-based. Summed up:
(§1)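 Inhibition of invariant chain (Ii) cleavage was measured in human JY cells, an antigen-presenting line. IC50 values are the mean of at least 3 runs.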
A word on the IC50: it is the concentration needed to halve the response being measured. High values mean lower potency, low ones higher potency. The molecule `Cn1c(=O)n(C2CCN(CCCn3nc(-c4ccc(C(F)(F)F)cc4)c4c3CCN(S(C)(=O)=O)C4)CC2)c2cc(Cl)ccc21` returned an IC50 of 800 nM.

In a further test the test system is JY. The experiment in a line: Inhibitory concentration against Ii degradation in human JY cells. In kind it is functional, cell-based. Summed up: as §1
For the molecule `N#Cc1ccccc1N1CCN(CC(Cn2nc(-c3ccc(I)cc3)c3c2CCN(C(N)=O)C3)OC(N)=O)CC1` (stereo unspecified), the IC50 is 880 nM.

Take `CC(=O)N1CCc2c(c(-c3ccc(I)cc3)nn2CC(O)CN2CCN(c3ccccc3C#N)CC2)C1` (stereo unspecified): the concentration for half-maximal inhibition (IC50) came to 3900 nM.

`N#Cc1ccccc1N1CCN(CC(O)Cn2nc(-c3ccc(I)cc3)c3c2CCN(C(N)=O)C3)CC1` (stereo unspecified) came in with a 50% inhibitory concentration (IC50) of 1300 nM.

The target in the next test is Cathepsin S (Homo sapiens, UniProt P25774). As to the kind of experiment: Inhibitory concentration against cathepsin S.
Sequence of Cathepsin S (P25774 whole entry): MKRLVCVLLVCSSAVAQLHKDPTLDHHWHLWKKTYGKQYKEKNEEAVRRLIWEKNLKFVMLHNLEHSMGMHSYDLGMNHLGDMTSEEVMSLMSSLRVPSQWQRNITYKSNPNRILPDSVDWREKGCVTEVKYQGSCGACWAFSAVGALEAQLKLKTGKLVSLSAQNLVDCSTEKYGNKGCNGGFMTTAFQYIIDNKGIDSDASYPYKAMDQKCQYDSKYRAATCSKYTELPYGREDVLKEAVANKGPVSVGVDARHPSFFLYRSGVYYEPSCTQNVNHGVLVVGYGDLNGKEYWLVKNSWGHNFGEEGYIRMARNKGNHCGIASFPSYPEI
With `CC(=O)N1CCc2c(c(-c3ccc(C(F)(F)F)cc3)nn2CC(O)CN2CCC(n3c(=O)n(C)c4ccccc43)CC2)C1` (stereo unspecified), the midpoint of inhibition, the IC50, lay at 110 nM.

`CCCCn1c(=O)n(C2CCN(CC(O)Cn3nc(-c4ccc(Cl)c(C)c4)c4c3CCN(C(C)=O)C4)CC2)c2ccccc21` (stereo unspecified): the 50% inhibitory concentration (IC50) is 140 nM.

For `CC(=O)N1CCc2c(c(-c3ccc(C(F)(F)F)cc3)nn2C[C@@H](O)CN2CCC(n3c(O)nc4ccc(Cl)cc43)CC2)C1`, the IC50 worked out at 200 nM.

`CC(=O)N1CCc2c(c(-c3ccc(C(F)(F)F)cc3)nn2CC(O)CN2CCC(n3c(=O)[nH]c4ccccc43)CC2)C1` (stereo unspecified) had a half-inhibitory concentration (IC50) of 100 nM.

`CC(=O)N1CCc2c(c(-c3ccc(Cl)c(C)c3)nn2CC(O)CN2CCC(n3c(=O)[nH]c4ccccc43)CC2)C1` (stereo unspecified) showed a half-inhibitory concentration (IC50) of 130 nM.

The molecule `Cn1c(=O)n(C2CCN(CCCn3nc(-c4ccc(Cl)c(Cl)c4)c4c3CCN(S(C)(=O)=O)C4)CC2)c2ccccc21` displayed an IC50 of 50 nM.

Consider `CC(=O)N1CCc2c(c(-c3ccc(Cl)cc3)nn2CC(O)CN2CCN(C(c3ccc(F)cc3)c3ccc(F)cc3)CC2)C1` (stereo unspecified), for which half-maximal inhibition (IC50) was put at 1000 nM. This IC50 is about 20-fold higher than that of the molecule before.

Molecule `CS(=O)(=O)N1CCc2c(c(-c3ccc(Br)cc3)nn2CC(O)CN2CCC(n3c(=O)[nH]c4ccc(Cl)cc43)CC2)C1` (stereo unspecified) returned an IC50 of 50 nM. Against the preceding molecule, the IC50 is about 20-fold lower.

As for `CS(=O)(=O)N1CCc2c(c(-c3ccc(Br)cc3)nn2CCCN2CCC(n3c(=O)[nH]c4ccccc43)CC2)C1`, half-maximal inhibition (IC50) was put at 50 nM.

As to `CC(=O)N1CCc2c(c(-c3ccc(Cl)c(C)c3)nn2C[C@H](O)CN2CCC(n3c(=O)[nH]c4ccc(Cl)cc43)CC2)C1`, 350 nM corresponded to half-maximal inhibition (IC50).

In turn, `COc1ccc2c(c1)[nH]c(=O)n2C1CCN(CC(O)Cn2nc(-c3ccc(Br)cc3)c3c2CCN(C(C)=O)C3)CC1` (stereo unspecified) showed a concentration for half-maximal inhibition (IC50) of 140 nM.

Regarding `CC(=O)N1CCc2c(c(-c3ccc(Cl)c(C)c3)nn2CC(O)CN2CCC(n3c(=O)n(C(C)C)c4ccccc43)CC2)C1` (stereo unspecified), 100 nM corresponded to half-maximal inhibition (IC50).

The molecule `Cn1c(=O)n(C2CCN(CCCn3nc(-c4ccc(Br)cc4)c4c3CCN(S(C)(=O)=O)C4)CC2)c2ccccc21` yielded an IC50 of 140 nM. The IC50 values of the last two molecules are within 1.5-fold of each other.

Take `CC(=O)N1CCc2c(c(-c3ccc(Br)cc3)nn2CC(O)CN2CCC(n3c(=O)[nH]c4cc(Cl)c(Cl)cc43)CC2)C1` (stereo unspecified): the IC50 stood at 110 nM.

In turn, `CS(=O)(=O)N1CCc2c(c(-c3ccc(C(F)(F)F)cc3)nn2CC(O)CN2CCC(n3c(=O)[nH]c4ccccc43)CC2)C1` (stereo unspecified) came in with an IC50 of 50 nM.

On to `Cc1cc(-c2nn(CC(O)CN3CCC(n4c(=O)[nH]c5ccccc54)CC3)c3c2CN(S(C)(=O)=O)CC3)ccc1Cl` (stereo unspecified), for which the IC50 was found to be 60 nM.

Take `CC(=O)N1CCc2c(c(-c3ccc(Cl)cc3)nn2CC(O)CN2CCC(n3c(=O)[nH]c4ccccc43)CC2)C1` (stereo unspecified): the IC50 came to 460 nM.

On to `CS(=O)(=O)N1CCc2c(c(-c3ccc(C(F)(F)F)cc3)nn2CCCN2CCC(n3c(=O)[nH]c4ccccc43)CC2)C1`, for which half-maximal inhibition (IC50) was put at 50 nM.

`Cn1c(=O)n(C2CCN(CCCn3nc(-c4ccc(C(F)(F)F)cc4)c4c3CCN(S(C)(=O)=O)C4)CC2)c2cc(Cl)ccc21` gave a half-maximal inhibitory concentration (IC50) of 100 nM.

Take `CC(=O)N1CCc2c(c(-c3ccc(I)cc3)nn2CC(O)CN2CCC(n3c(=O)[nH]c4ccc(F)cc43)CC2)C1` (stereo unspecified): 230 nM corresponded to half-maximal inhibition (IC50).

As for `CC(=O)N1CCc2c(c(-c3ccc(Br)cc3)nn2CC(O)CN2CCC(n3c(=O)[nH]c4cccc(C)c43)CC2)C1` (stereo unspecified), the half-inhibitory concentration (IC50) is 210 nM.

The molecule `CC(=O)N1CCc2c(c(-c3ccc(Cl)c(C)c3)nn2CC(O)CN2CCC(n3c(=O)n(C)c4ccccc43)CC2)C1` (stereo unspecified) had an IC50 of 500 nM.

`CS(=O)(=O)N1CCc2c(c(-c3ccc(C(F)(F)F)cc3)nn2CC(O)CN2CCC(n3c(=O)[nH]c4ccc(Cl)cc43)CC2)C1` (stereo unspecified) displayed a concentration for half-maximal inhibition (IC50) of 60 nM.

Take `CC(=O)N1CCc2c(c(-c3ccc(Cl)c(C)c3)nn2CC(O)CN2CCC(n3c(=O)[nH]c4cc(C)ccc43)CC2)C1` (stereo unspecified): the IC50 amounted to 100 nM.

`CCn1c(=O)n(C2CCN(CC(O)Cn3nc(-c4ccc(Cl)c(C)c4)c4c3CCN(C(C)=O)C4)CC2)c2ccccc21` (stereo unspecified) displayed a 50% inhibitory concentration (IC50) of 310 nM.

Molecule `Cn1c(=O)n(C2CCN(CC(O)Cn3nc(-c4ccc(C(F)(F)F)cc4)c4c3CCN(S(C)(=O)=O)C4)CC2)c2cc(Cl)ccc21` (stereo unspecified) gave an IC50 of 80 nM.

`CC(=O)N1CCc2c(c(-c3ccc(I)cc3)nn2CC(O)CN2CCC(n3c(=O)[nH]c4ccccc43)CC2)C1` (stereo unspecified) gave an IC50 of 120 nM.

As to `CC(=O)N1CCc2c(c(-c3ccc(C(F)(F)F)cc3)nn2C[C@H](O)CN2CCC(n3c(O)nc4ccc(Cl)cc43)CC2)C1`, the IC50 was determined as 180 nM.

The molecule `CC(=O)N1CCc2c(c(-c3ccc(Br)cc3)nn2CC(O)CN2CCC(n3c(=O)[nH]c4ccccc43)CC2)C1` (stereo unspecified) yielded a 50% inhibitory concentration (IC50) of 80 nM.

Take `Cn1c(=O)n(C2CCN(CCCn3nc(-c4ccc(Cl)c(Cl)c4)c4c3CCN(S(C)(=O)=O)C4)CC2)c2cc(Cl)ccc21`: the half-inhibitory concentration (IC50) was 150 nM.

Target in a further test: not listed separately
The experiment in a line: Binding affinity against alpha-1A adrenergic receptor.
As a reminder, the Ki is the dissociation constant of the complex between target and ligand, obtained from inhibition or displacement. For the molecule `N#Cc1ccccc1N1CCN(CC(Cn2nc(-c3ccc(I)cc3)c3c2CCN(C(N)=O)C3)OC(N)=O)CC1` (stereo unspecified), the inhibition constant (Ki) amounted to 12 nM.

`N#Cc1ccccc1N1CCN(CC(O)Cn2nc(-c3ccc(I)cc3)c3c2CCN(C(N)=O)C3)CC1` (stereo unspecified) displayed a Ki of 36 nM.
